Assay results as given in paper PMC9226493 (Nucleic Acids Research, 2022).

What was measured:
UPEC 536 [1] = assay: Minimal inhibitory concentration; type: cell-based, Escherichia coli; details: (KFF)3K-conjugated 10mer PNAs at concentrations ≤10 μM, 24 h
acpP^91::gfp RNA = assay: In vitro translation of acpP::gfp RNA, western blot of AcpP1-17-GFP; type: biochemical, Escherichia coli; details: 10-molar excess of PPNA over template RNA; performed two times; listed as (KFF)3K-acpP
Outline: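 Target-gene fragment fused to gfp by overlap PCR, then T7 in vitro transcribed (3 h 45 min, 37°C; then DNase) and checked on 6% PAA/7 M urea gels. Heat-denatured RNA (1 pmol, 100 nM final) was pre-incubated with test compound at 37°C for 5 min. It was then translated in PURExpress for 2 h at 37°C. Water served as control. Analysis: 12% SDS-PAGE, anti-GFP western, Ponceau loading check, ImageJ signal relative to control.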

UPEC 536 [2] = assay: Killing time kinetics; type: cell-based, Escherichia coli; details: 1.25 μM, UPEC 536 10^5 cfu/ml, within 24 h

Sequence	growth inhibition of UPEC 536 (UPEC 536 [1])	also measured
KFFKFFKFFK [csrA 10mer PPNA]	did not trigger complete growth inhibition	–
KFFKFFKFFK [acpP 10mer PPNA]	–	effect on in vitro synthesis of AcpP1-17-GFP (acpP^91::gfp RNA): substantially inhibited
KFFKFFKFFK [nusG 10mer PPNA]	did not trigger complete growth inhibition	–
KFFKFFKFFK [scrambled 10mer PPNA]	–	abundance of living bacterial cells compared to the water control (UPEC 536 [2]): did not affect the abundance of living bacterial cells
KFFKFFKFFK [yidC 10mer PPNA]	did not trigger complete growth inhibition	–
